Active and inactive are the calls of the source. No cut-off for these calls is given here.
Tests used:
T47D [1] = experiment: Inhibition of cellular respiration in human T47D cells at 0.3 uM in presence of complex 2 substrate succinate; assay type: functional, cell-based
How it was run: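 Permeabilized T47D cells, oxygen consumption measured by Clark-type electrode. Complex I respiration started with malate plus pyruvate; succinate added as complex II substrate.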

PC-3 = experiment: Antiproliferative activity against human PC3 cells assessed as cell viability by SRB assay; assay type: functional, cell-based
How it was run: (§1)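 Cells grown in DMEM/F12 with 10% FBS, penicillin and streptomycin; 96-well viability assay, 2-day or 6-day exposure, with medium (5% FBS) and compound renewed after 3 days in the 6-day study. Read by optical density; % inhibition = [1 − (ODtreated/ODcontrol)] × 100 versus medium control.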

[2] = biological target: T1, Hypoxia inducible factors; HIF-1-alpha, HIF-2-alpha (Homo sapiens, UniProt Q16665+Q99814); experiment: Inhibition of 1, 10-phenanthroline-induced HIF1 activation in human T47D cells after 16 hrs by HRE3-TK-luciferase reporter gene assay; assay type: cell-based
T47D [3] = experiment: Ratio of IC50 for 1, 10-phenanthroline-induced HIF1 activation in human T47D cells to IC50 for hypoxia-induced HIF1 activation in human T47D cells; assay type: cell-based
[4] = biological target: Serine/threonine-protein kinase mTOR (Homo sapiens) (UniProt P42345); experiment: Inhibition of mTOR-mediated 4E-BP1 phosphorylation on Thr 37/46 in human T47D cells at 1 to 10 uM after 30 mins by Western blotting; assay type: cell-based
T47D [5] = experiment: Antiproliferative activity against human T47D cells assessed as cell viability at 1 uM after 72 hrs by SRB assay; assay type: functional; settings: read-out: Activity
How it was run: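 T47D cells treated for 72 h in parallel with the HPLC ATP time course; viability measured by sulforhodamine B, in which cells are fixed directly in the wells without aspiration or washing, so loosely attached cells are kept.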

T47D [6] = experiment: Reduction in ATP level in human T47D cells by HPLC-UV analysis at 1 uM after 72 hrs; assay type: functional, cell-based
How it was run: (§2)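 Cells seeded at 5 × 10^5 per well in DMEM/F12 with 10% FBS; after 24 h, half the medium was replaced with serum-free medium containing compound. Cells washed with cold DPBS, extracted with cold 0.4 M perchloric acid, neutralized with K2CO3. Nucleotides quantified by C18 HPLC-UV, 50 mM potassium phosphate pH 6.0/MeOH mobile phase, 0.7 mL/min.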

T47D [7] = experiment: Antiproliferative activity against human T47D cells assessed as cell viability by SRB assay; assay type: functional, cell-based; how it was run: as §1
[8] = biological target: T1, Hypoxia inducible factors; HIF-1-alpha, HIF-2-alpha; experiment: Inhibition of HIF1-mediated induction of secreted VEGF protein in hypoxia-stimulated human T47D cells at 3 uM after 16 hrs by ELISA; assay type: cell-based
MDA-MB-231 [9] = experiment: Antiproliferative activity against human MDA-MB-231 cells assessed as cell viability by SRB assay; assay type: functional, cell-based; how it was run: as §1
[10] = biological target: Serine/threonine-protein kinase mTOR (Homo sapiens) (UniProt P42345); experiment: Inhibition of mTOR-mediated 4E-BP1 phosphorylation on Thr 37/46 in human MDA-MB-231 cells at 1 to 10 uM after 30 mins by Western blotting; assay type: cell-based
T47D [11] = experiment: Inhibition of 1, 10-phenanthroline-induced HIF1alpha protein accumulation in human T47D cells at 3 uM after 4 hrs by Western blot analysis; assay type: functional, cell-based
T47D [12] = experiment: Reduction in ATP level in human T47D cells after 48 hrs by HPLC-UV analysis; assay type: functional, cell-based
How it was run: (§3)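 5 × 10^5 cells per well seeded in DMEM/F12 with 10% FBS. After 24 h, half the medium replaced with serum-free DMEM/F12 containing compound. After exposure, cells washed in cold DPBS and extracted with cold 0.4 M perchloric acid, then neutralized with K2CO3. ATP quantified by reversed-phase C18 HPLC-UV using 50 mM potassium phosphate pH 6.0/MeOH at 0.7 mL/min.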

[13] = biological target: Serine/threonine-protein kinase mTOR (Homo sapiens) (UniProt P42345); experiment: Inhibition of mTOR in human T47D cells assessed as eIF2alpha hyperphosphorylation on Ser 51 at 1 to 10 uM after 30 mins by Western blotting; assay type: cell-based
How it was run: (§4)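 Cells seeded at 0.8 × 10^6 per well, exposed 30 min at 37 °C, 5% CO2, in DMEM/F12 with 5% FBS. Lysed in modified RIPA (pH 7.6) with protease and phosphatase inhibitors; 40 µg protein run on 4–20% gels, nitrocellulose transfer. Phospho-specific and total eIF2α/eEF2 primaries at 1:1,000, HRP anti-rabbit at 1:2000, chemiluminescence on film.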

T47D [14] = experiment: Inhibition of cellular respiration in human T47D cells at 1 uM by oxygen consumption assay; assay type: functional
How it was run: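 Oxygen consumption of intact T47D cells measured with a Clark-type electrode, in serum-free DMEM/F12 at 30 °C.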

[15] = biological target: T1, Hypoxia inducible factors; HIF-1-alpha, HIF-2-alpha; experiment: Inhibition of HIF1-mediated induction of VEGF mRNA expression in hypoxia-stimulated human T47D cells at 0.3 to 3 uM after 16 hrs by RT-PCR analysis; assay type: cell-based
T47D [16] = experiment: Inhibition of cellular respiration in human T47D cells at 0.3 uM in presence of complex 4 substrate TMPD/ascorbate; assay type: functional, cell-based
[17] = biological target: Serine/threonine-protein kinase mTOR (Homo sapiens) (UniProt P42345); experiment: Inhibition of mTOR-mediated rpS6 phosphorylation on Ser 235/236 in human MDA-MB-231 cells at 1 to 10 uM after 30 mins by Western blotting; assay type: cell-based
T47D [18] = experiment: Inhibition of cellular respiration in human T47D cells at 0.3 uM by oxygen consumption assay in presence of complex 3 substrate antimycin A; assay type: functional, cell-based
[19] = biological target: T1, Hypoxia inducible factors; HIF-1-alpha, HIF-2-alpha; experiment: Inhibition of HIF1-mediated induction of Glut-1 mRNA expression in human T47D cells at 3 uM after 16 hrs by RT-PCR analysis under normoxic condition; assay type: cell-based
MDA-MB-231 [20] = experiment: Reduction in ATP level in human MDA-MB-231 cells after 72 hrs by HPLC-UV analysis; assay type: functional, cell-based; how it was run: as §3
[21] = biological target: T1, Hypoxia inducible factors; HIF-1-alpha, HIF-2-alpha; experiment: Inhibition of HIF1-mediated induction of VEGF mRNA expression in human T47D cells at 3 uM after 16 hrs by RT-PCR analysis under normoxic condition; assay type: cell-based
[22] = biological target: Serine/threonine-protein kinase mTOR (Homo sapiens) (UniProt P42345); experiment: Inhibition of mTOR-mediated eIF4E phosphorylation on Ser 209 in human MDA-MB-231 cells at 1 to 10 uM after 30 mins by Western blotting; assay type: cell-based
[23] = biological target: Serine/threonine-protein kinase mTOR (Homo sapiens) (UniProt P42345); experiment: Inhibition of mTOR in human MDA-MB-231 cells assessed as eEF2 hyperphosphorylation on Ser 56 at 1 to 10 uM after 30 mins by Western blotting; assay type: cell-based; how it was run: as §4
[24] = biological target: T1, Hypoxia inducible factors; HIF-1-alpha, HIF-2-alpha; experiment: Inhibition of hypoxia-induced HIF1 activation in human T47D cells after 16 hrs by HRE3-TK-luciferase reporter gene assay; assay type: cell-based
How it was run: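 T47D cells carrying the pHRE3-TK-Luc reporter, grown in DMEM/F12 with 10% FBS; HIF-1 induced by hypoxia (1% O2). Activity reported as % inhibition of the induced control, calculated as [1 − (treated/control)] × 100.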

[25] = biological target: T1, Hypoxia inducible factors; HIF-1-alpha, HIF-2-alpha; experiment: Inhibition of HIF1-mediated induction of cellular VEGF protein in hypoxia-stimulated human T47D cells at 3 uM after 16 hrs by ELISA; assay type: cell-based
T47D [26] = experiment: Reduction in ATP level in human T47D cells after 72 hrs by HPLC-UV analysis; assay type: functional, cell-based; how it was run: as §3
MDA-MB-231 [27] = experiment: Reduction in ATP level in human MDA-MB-231 cells at 0.1 to 1 uM after 48 hrs by HPLC-UV analysis; assay type: functional, cell-based; how it was run: as §2
[28] = biological target: Serine/threonine-protein kinase mTOR (Homo sapiens) (UniProt P42345); experiment: Inhibition of mTOR in human MDA-MB-231 cells assessed as eIF2alpha hyperphosphorylation on Ser 51 at 1 to 10 uM after 30 mins by Western blotting; assay type: cell-based; how it was run: as §4

SMILES: CC(C)CC(=O)O[C@@H]1CC[C@]2(C)[C@H]3CC[C@]45C[C@]4(CC[C@@H]5[C@@H]4C[C@H]([C@@H]5OC5(C)C)OC4O)[C@]3(C)[C@H](O)C[C@H]2C1(C)C (some centres undefined) [SKIMMIAREPIN A]
- inhibition (T47D [1]): inactive
- Activity (PC-3): Active
- IC50 [2]: > 10 µM
- Ratio IC50 (T47D [3]): 80
- inhibition [4]: inactive
- viability at 1 µM (T47D [5]): 50%
- Activity (T47D [6]): Active
- Activity (T47D [7]): Active
- inhibition [8]: Active
- Activity (MDA-MB-231 [9]): inactive
- inhibition [10]: inactive
- inhibition (T47D [11]): inactive
- Activity (T47D [12]): Active
- inhibition [13]: Dose-dependent effect
- inhibition at 1 µM (T47D [14]): 73%
- inhibition [15]: Active
- inhibition (T47D [16]): inactive
- inhibition [17]: inactive
- inhibition (T47D [18]): inactive
- inhibition [19]: inactive
- Activity (MDA-MB-231 [20]): Dose-dependent effect
- inhibition [21]: inactive
- inhibition [22]: inactive
- Activity [23]: Dose-dependent effect
- IC50 [24]: 0.063 µM
- inhibition [25]: Active
- Activity (T47D [26]): Dose-dependent effect
- Activity (MDA-MB-231 [27]): inactive
- Activity [28]: Dose-dependent effect

Source: ChEMBL document CHEMBL1909531, “Mitochondrial respiration inhibitors suppress protein translation and hypoxic signaling via the hyperphosphorylation and inactivation of translation initiation factor eIF2α and elongation factor eEF2” (J Nat Prod, 2011)
